Assay results from different studies.
CYP2B6: Cytochrome P450 2B6 (CYP2B6, Homo sapiens, UniProt P20813)

SMILES	tested on	assay	system	conditions	quantity	value
Cc1cc(C)cc(-n2cc(CN3CCN(C(=O)c4c(C)nc5ccc(Cl)cn45)CC3)nn2)c1	HeLa	cell growth or viability, resazurin	–	–	CC50	> 100 µM
CCOP(=O)(OCC)[C@@H]1C[C@@H](n2cc(Cn3cc(C)c(=O)[nH]c3=O)nn2)ON1C (racemic)	HEL	cell growth or viability	–	72 h	CC50	> 100 µM
Cc1ccn2c(C(=O)N3CCN(CCn4cc(-c5ccc(C(C)(C)C)cc5)nn4)CC3)c(C)nc2c1	HeLa	cell growth or viability, resazurin	–	–	CC50	> 100 µM
Oc1ccc(Cl)cc1C=NNc1nc(-c2ccc(F)cc2)cs1	–	haemolysis	human	100 µM, 30 min, pH 7.4	haemolysis	52.5%
Cc1cccc(F)c1N1CCC(N2Cc3cn(CC(C)(F)F)nc3N(Cc3ccccc3C(F)(F)F)C2=O)CC1	CYP2B6	enzyme activity, inhibitor	human, liver microsomes	–	IC50	> 10 µM
CCN(CC)CCCC(C)Nc1ccnc2cc(Cl)ccc12 (stereo not drawn)	–	haemolysis	human	10 mM, 45 min	haemolysis	15.4%
CCOP(=O)(OCC)[C@@H]1C[C@H](n2cc(Cn3ccc(=O)[nH]c3=O)nn2)ON1C (racemic)	HeLa	cell growth or viability	–	72 h	CC50	> 250 µM
CC(CCc1ccccc1)=NNc1nc(-c2ccc(F)cc2)cs1	–	haemolysis	human	50 µM, 30 min, pH 7.4	haemolysis	8.38%
CCc1cc(/C(C)=N/OCc2ccc(C3CCCCC3)c(C(F)(F)F)c2)ccc1CN1CC(C(=O)O)C1	CYP2B6	enzyme activity, inhibitor	human, liver microsomes	100 µM, 20 min	inhibition	21%
Oc1c(Br)cc(Cl)c2cccnc12	–	–	Sprague-Dawley rat, plasma	oral, 20 mg/kg	CL/F	85 mL/min/kg
CCOP(=O)(OCC)[C@@H]1C[C@@H](n2cc(C(=O)OC)nn2)ON1C (relative stereo)	HEL	cell growth or viability	–	72 h	CC50	> 100 µM
Cc1nc2ccc(Cl)cn2c1C(=O)N1CCN(Cc2cn(-c3ccc([N+](=O)[O-])cc3)nn2)CC1	HeLa	cell growth or viability, resazurin	–	–	CC50	> 100 µM
CCOc1ccccc1C=NNc1nc(-c2ccc(F)cc2)cs1	–	haemolysis	human	50 µM, 30 min, pH 7.4	haemolysis	16.8%
CCc1ccc(-n2cc(CN3CCN(C(=O)c4c(C)nc5ccc(Cl)cn45)CC3)nn2)cc1	HeLa	cell growth or viability, resazurin	–	–	CC50	58.1 µM
Fc1ccc(-c2csc(NN=Cc3ccc(C(F)(F)F)cc3)n2)cc1	–	haemolysis	human	50 µM, 30 min, pH 7.4	haemolysis	25.7%
Cc1ccn2c(C(=O)N3CCN(Cc4cn(-c5ccc(C(F)(F)F)cc5)nn4)CC3)c(C)nc2c1	HeLa	cell growth or viability, resazurin	–	–	CC50	> 100 µM
OC(Cn1cncn1)(Cn1cncn1)c1ccc(F)cc1F	–	haemolysis	human	1 µg/mL, 1 h	haemolysis	3.39%
C[C@H](O)c1cc(C(=O)N[C@@H](C)Cn2ccc(-c3ccc(C#N)c(Cl)c3)n2)n[nH]1	UDP-glucuronosyltransferase 1A6 (UGT1A6, Homo sapiens, UniProt P19224)	enzyme activity, inhibitor	human, liver microsomes	–	IC50	> 100 µM
CCCCCCCCCCCCCCCCOP(=O)([O-])OCC[N+](C)(C)C	HeLa	cell growth or viability, XTT	–	72 h	IC50	6.5 µM
CCOP(=O)(OCC)[C@@H]1C[C@H](n2cc(Cn3ccc(NC(C)=O)nc3=O)nn2)ON1C (racemic)	HEL	cell growth or viability	–	72 h	CC50	> 100 µM
COc1c(F)cccc1C=NNc1nc(-c2ccc(F)cc2)cs1	–	haemolysis	human	100 µM, 30 min, pH 7.4	haemolysis	36.6%
CCCc1cn(CCN2CCN(C(=O)c3c(C)nc4ccc(Cl)cn34)CC2)nn1	HeLa	cell growth or viability, resazurin	–	–	CC50	> 100 µM
Fc1ccc(-c2csc(NN=Cc3cccc(C(F)(F)F)c3)n2)cc1	–	haemolysis	human	50 µM, 30 min, pH 7.4	haemolysis	30.7%
CCOP(=O)(OCC)[C@@H]1C[C@H](n2cc(-c3ccccc3)nn2)ON1C	HeLa	cell growth or viability	–	72 h	CC50	> 250 µM
Fc1ccc(-c2csc(NN=Cc3ccccc3C(F)(F)F)n2)cc1	–	haemolysis	human	10 µM, 30 min, pH 7.4	haemolysis	4.43%
Cc1nc2ccc(Cl)cn2c1C(=O)N1CCN(Cc2cn(-c3ccc(C(F)(F)F)cc3)nn2)CC1	HeLa	cell growth or viability, resazurin	–	–	CC50	> 100 µM
Fc1ccc(-c2csc(NN=Cc3cccs3)n2)cc1	–	haemolysis	human	100 µM, 30 min, pH 7.4	haemolysis	61.4%
Cc1nc2ccc(Cl)cn2c1C(=O)N1CCN(CCn2cc(-c3ccc(C(C)(C)C)cc3)nn2)CC1	HeLa	cell growth or viability, resazurin	–	–	CC50	> 100 µM
COc1ccc(S(=O)(=O)Nc2cc(OC)c(NC(=O)CCCl)cc2OC)cc1	HeLa	cell growth or viability, XTT	–	72 h	IC50	16 µM
C[C@@H]1[C@H](O)[C@@H](C)/C=C/C=C/C=C/C=C/C=C/C=C/C=C/[C@H](O[C@@H]2O[C@H](C)[C@@H](O)[C@H](N)[C@@H]2O)C[C@@H]2O[C@](O)(C[C@@H](O)C[C@@H](O)[C@H](O)CC[C@@H](O)C[C@@H](O)CC(=O)O[C@H]1C)C[C@H](O)[C@H]2C(=O)O	–	haemolysis	human	4 µg/mL, 1 h	haemolysis	93.2%
